Experimental data reported in ChEMBL document CHEMBL4725393, “Prodrug Strategies to Improve the Solubility of the HCV NS5A Inhibitor Pibrentasvir (ABT-530)” (J Med Chem, 2020).
Converted amounts (≈) assume the structure as drawn.

How the values were obtained:
[1] = Stability of compound at pH 1 assessed as prodrug remaining level at 125 ug/ml incubated for 24 hrs by HPLC analysis; format: physicochemical; conditions: buffer, pH 1, 24 h, at 125 µg/mL
Outline: (§1)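 A DMSO stock of about 1.25 mg/mL was diluted into 0.1 N HCl (pH 1) or 50 mM phosphate buffer (pH 7.4), giving final concentrations of ~125 µg/mL prodrug and 10% DMSO. The solution was filtered and held at 37 °C in the HPLC autosampler, with injections at several times over 24 h. Percent remaining was calculated from prodrug peak area relative to t0.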

[2] = Cmax in CD1 mouse assessed as pibrentasvir1 level at 6 mg/kg, po measured up to 24 hrs; format: ADME, organism-based; design: route oral, dose 6 mg/kg, time <=24; conditions: in vivo
Outline: (§2)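 CD-1 mice with free access to food and water received an oral gavage of prodrug or PIB at 10 mL/kg in 0.2% HPMC. The dose was adjusted for prodrug MW to equal 6 mg/kg PIB. K2EDTA blood was drawn at 0.25, 0.5, 1, 3, 6, 9, 12 and 24 h. Plasma was spun at 3200 x g for 5 min at ~4°C and stored below -15°C. PIB and prodrug were measured; AUC in ng·h/mL, Cmax in ng/mL.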

[3] = AUC in beagle dog assessed as pibrentasvir1 level at 40 mg, po measured up to 24 hrs; format: ADME, organism-based, Canis lupus familiaris; design: route oral, dose 40 mg, time <=24; conditions: in vivo
Outline: (§3)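 The dose equalled 40 mg PIB after adjustment for prodrug MW. Food was returned at 12 h. K2EDTA plasma was sampled at 0.25–24 h. Cmax is in ng/mL and AUC in ng·h/mL.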

[4] = Cmax in beagle dog assessed as pibrentasvir1 level at 40 mg, po measured up to 24 hrs; format: ADME, organism-based, Canis lupus familiaris; design: route oral, dose 40 mg, time <=24; conditions: in vivo; outline: as §3
[5] = Equilibrium solubility of compound at pH 1 incubated for 24 to 48 hrs by HPLC analysis; format: physicochemical; conditions: buffer, time 24-48 hrs
Outline: (§4)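 For equilibrium solubility, excess solid was added to 3–4 mL of medium, in triplicate. Suspension pH was read after equilibration. Solids were removed by centrifugation at 4000 rpm at 25 °C, and the supernatant was passed through a 0.45 µm filter, discarding the first 2 mL. The filtrate was quantified by HPLC against standard curves.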

[6] = AUC in CD1 mouse assessed as pibrentasvir1 level at 6 mg/kg, po measured up to 24 hrs; format: ADME, organism-based; design: route oral, dose 6 mg/kg, time <=24; conditions: in vivo; outline: as §2
[7] = Equilibrium solubility of compound at pH 7.4 incubated for 24 to 48 hrs by HPLC analysis; format: physicochemical; conditions: buffer, time 24-48 hrs; outline: as §4
[8] = Solubility in FeSSIF at pH 5; format: physicochemical; outline: as §4
[9] = Stability of compound at pH 7.4 assessed as prodrug remaining level at 125 ug/ml incubated for 24 hrs by HPLC analysis; format: physicochemical; conditions: buffer, pH 7.4, 24 h, at 125 µg/mL; outline: as §1
[10] = Stability of compound at pH 7.4 assessed as prodrug remaining level at 125 ug/ml incubated for 3 hrs by HPLC analysis; format: physicochemical; conditions: buffer, pH 7.4, 3 h, at 125 µg/mL
[11] = AUC in cynomolgus monkey at 2 mg/kg, po measured up to 12 hrs; format: ADME, organism-based, Macaca fascicularis; design: route oral, dose 2 mg/kg, time <=12; conditions: in vivo
Outline: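 Female cynomolgus monkeys were fasted overnight and dosed by gastric intubation with a suspension in 0.5% HPMC at 0.5 mL/kg. The dose was MW-adjusted to 2 mg/kg PIB equivalent, and food was returned at 4 h. Plasma was collected at intervals up to 12 h and assayed for PIB and prodrug to give AUC in ng·h/mL.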

[12] = Half life of compound at pH 7.4 at 125 ug/ml at 37 degC by HPLC analysis; format: physicochemical; conditions: dose 125 µg/ml
[13] = AUC in CD1 mouse at 6 mg/kg, po measured up to 24 hrs; format: ADME, organism-based; design: route oral, dose 6 mg/kg, time <=24; conditions: in vivo; outline: as §2
[14] = Apparent permeability in MDCK cells; format: ADME, cell-based, Canis lupus familiaris; conditions: dog
[15] = Lipophilicity, logD of compound; format: physicochemical; conditions: octanol/water
[16] = Protein binding in human plasma; format: ADME, cell-free; conditions: read-out: PPB (converted)
[17] = Aqueous solubility of compound at pH 2; format: physicochemical
[18] = Permeability by PAMPA; format: ADME
[19] = Aqueous solubility of compound at pH 7; format: physicochemical
[20] = AUC in CD1 mouse at 3 mg/kg, po measured up to 24 hrs; format: ADME, organism-based; design: route oral, dose 3 mg/kg, time <=24; conditions: in vivo
Outline: (§5)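 CD-1 mice, fed ad libitum, were dosed orally at a prodrug-MW-adjusted dose equal to 3 mg/kg PIB, as a solution or suspension. Serial K2EDTA blood samples were taken from 0.25 to 24 h. Plasma was separated by centrifugation and kept frozen. PIB and prodrug levels were reported as Cmax (ng/mL) and AUC (ng·h/mL).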

[21] = Cmax in beagle dog at 40 mg, po dosed as phase 2 tablet measured up to 24 hrs; format: ADME, organism-based, Canis lupus familiaris; design: route oral, dose 40 mg, time <=24; conditions: in vivo
Outline: (§6)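 Fasted beagle dogs received the 40 mg phase 2 PIB tablet (amorphous drug in polymer support), crushed for dosing.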

[22] = Cmax in beagle dog at 40 mg, po measured up to 24 hrs; format: ADME, organism-based, Canis lupus familiaris; design: route oral, dose 40 mg, time <=24; conditions: in vivo; outline: as §3
[23] = AUC in beagle dog at 40 mg, po measured up to 24 hrs; format: ADME, organism-based, Canis lupus familiaris; design: route oral, dose 40 mg, time <=24; conditions: in vivo; outline: as §3
[24] = Cmax in CD1 mouse at 3 mg/kg, po measured up to 24 hrs; format: ADME, organism-based; design: route oral, dose 3 mg/kg, time <=24; conditions: in vivo; outline: as §5
[25] = AUC in beagle dog at 40 mg, po dosed as phase 2 tablet measured up to 24 hrs; format: ADME, organism-based, Canis lupus familiaris; design: route oral, dose 40 mg, time <=24; conditions: in vivo; outline: as §6

| SMILES | Stabilty [1] [%] | Cmax [2] [ng/mL] | AUC [3] [ng·h/mL] | Cmax [4] [ng/mL] | solubility thermodynamic [5] [µg/mL] | AUC [6] [ng·h/mL] | solubility thermodynamic [7] [µg/mL] | solubility [8] [µg/mL] | Stabilty [9] [%] | AUC at 12 h [11] [ng·h/mL] | AUC at 24 h [13] [ng·h/mL] | Papp [14] [×10⁻⁶ cm/s] | logD [15] | fraction unbound [16] | solubility [17] [µg/mL] | solubility [19] [µg/mL] | also measured |
| --- | --- | --- | --- | --- | --- | --- | --- | --- | --- | --- | --- | --- | --- | --- | --- | --- | --- |
| COC(=O)N[C@H](C(=O)N1CCC[C@H]1c1nc2cc(F)c([C@H]3CC[C@H](c4cc5nc([C@@H]6CCCN6C(=O)[C@@H](NC(=O)OC)[C@@H](C)OC)n(C(=O)OCCCOP(=O)(O)O)c5cc4F)N3c3cc(F)c(N4CCC(c5ccc(F)cc5)CC4)c(F)c3)cc2[nH]1)[C@@H](C)OC | 54 | 26 | 2140 | 196 | 23 (≈ 17.8 µM) | 456 | 631 (≈ 487 µM) | > 1000 | < 1 | – | – | – | – | – | – | – | Stabilty [10]: < 20% |
| COC(=O)N[C@H](C(=O)N1CCC[C@H]1c1nc2cc(F)c([C@H]3CC[C@H](c4cc5nc([C@@H]6CCCN6C(=O)[C@@H](NC(=O)OC)[C@@H](C)OC)n(COC(=O)Cc6ccc(OP(=O)(O)O)cc6)c5cc4F)N3c3cc(F)c(N4CCC(c5ccc(F)cc5)CC4)c(F)c3)cc2[nH]1)[C@@H](C)OC | 74 | 905 | 1920 | 155 | 45 (≈ 33.2 µM) | 16100 | 135 (≈ 99.5 µM) | > 1000 | 71 | 197 | – | – | – | – | – | – | half-life at 125 ug/ml [12]: > 24 h |
| COC(=O)N[C@H](C(=O)N1CCC[C@H]1c1nc2cc(F)c([C@H]3CC[C@H](c4cc5nc([C@@H]6CCCN6C(=O)[C@@H](NC(=O)OC)[C@@H](C)OC)n(COC(=O)[C@@H](NC(=O)/C=C/C(=O)O)C(C)C)c5cc4F)N3c3cc(F)c(N4CCC(c5ccc(F)cc5)CC4)c(F)c3)cc2[nH]1)[C@@H](C)OC | 97 | 15 | – | – | 203 (≈ 151 µM) | 231 | < 0.2 | 542 (≈ 404 µM) | 67 | – | 354 | – | – | – | – | – | – |

Continued, in another order:

| Stabilty [1] [%] | Cmax [2] [ng/mL] | AUC [3] [ng·h/mL] | Cmax [4] [ng/mL] | solubility thermodynamic [5] [µg/mL] | AUC [6] [ng·h/mL] | solubility thermodynamic [7] [µg/mL] | solubility [8] [µg/mL] | Stabilty [9] [%] | AUC at 12 h [11] [ng·h/mL] | AUC at 24 h [13] [ng·h/mL] | Papp [14] [×10⁻⁶ cm/s] | logD [15] | fraction unbound [16] | solubility [17] [µg/mL] | solubility [19] [µg/mL] | SMILES | also measured |
| --- | --- | --- | --- | --- | --- | --- | --- | --- | --- | --- | --- | --- | --- | --- | --- | --- | --- |
| – | – | – | – | – | – | – | 40 (≈ 47.7 µM) | – | – | – | 1.4 | 2.5 | 0.025 | < 100 | 300 (≈ 358 µM) | CC(C)(C)[C@@H]1NC(=O)O[C@@H]2CCC[C@H]2OC/C=C/C(F)(F)c2nc3ccccc3nc2O[C@@H]2C[C@@H](C(=O)N[C@]3(C(=O)NS(=O)(=O)C4(C)CC4)C[C@H]3C(F)F)N(C2)C1=O [GLECAPREVIR] | Papp [18]: 5.2 ×10⁻⁶ cm/s |
| – | 408 | 3860 | 339 | 422 (≈ 379 µM) | 6720 | < 0.1 | 169 (≈ 152 µM) | – | 166 | 6720 | < 1 | 5.7 | < 0.001 | 420 (≈ 377 µM) | < 0.1 | COC(=O)N[C@H](C(=O)N1CCC[C@H]1c1nc2cc([C@H]3CC[C@H](c4cc5nc([C@@H]6CCCN6C(=O)[C@@H](NC(=O)OC)[C@@H](C)OC)[nH]c5cc4F)N3c3cc(F)c(N4CCC(c5ccc(F)cc5)CC4)c(F)c3)c(F)cc2[nH]1)[C@@H](C)OC [PIBRENTASVIR] | AUC at 24 h [20]: 5170 ng·h/mL; Cmax [21]: 239 ng/mL; Cmax [22]: 339 ng/mL; AUC at 24 h [23]: 3860 ng·h/mL; Cmax [24]: 280 ng/mL; AUC [25]: 2730 ng·h/mL |
